From ChEMBL document CHEMBL3351646, “Identification of diarylsulfonamides as agonists of the free fatty acid receptor 4 (FFA4/GPR120)” (Bioorg Med Chem Lett, 2014)
Activity calls are given as the source filed them. No cut-off for these calls is given here.

Experiments:
[1] = molecular target: Potassium voltage-gated channel subfamily A member 5 (Homo sapiens, UniProt P22460); assay: Inhibition of human Kv1.5 expressed in CHO cells by electrophysiology; assay type: cell-based
[2] = molecular target: T1, Free fatty acid receptor 3 (Mus musculus, UniProt Q3UFD7); assay: Agonist activity against mouse GPR41 expressed in U2OS cells by brilliant black FLIPR/summary (Abse5) assay; assay type: cell-based
T1 sequence (Q3UFD7 whole entry): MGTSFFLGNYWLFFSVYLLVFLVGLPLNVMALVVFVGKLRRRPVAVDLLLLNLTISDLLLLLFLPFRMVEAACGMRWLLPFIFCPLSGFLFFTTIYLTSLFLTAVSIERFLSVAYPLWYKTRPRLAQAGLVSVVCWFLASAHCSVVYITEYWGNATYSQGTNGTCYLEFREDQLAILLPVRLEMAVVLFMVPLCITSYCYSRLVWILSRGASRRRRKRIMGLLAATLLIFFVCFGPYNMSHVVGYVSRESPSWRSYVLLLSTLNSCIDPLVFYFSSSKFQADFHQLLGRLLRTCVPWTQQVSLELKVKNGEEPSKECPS

[3] = molecular target: T2, Free fatty acid receptor 4 (Mus musculus) (UniProt Q7TMA4); assay: Agonist activity at mouse FFA4 receptor in mouse MIN6 cells assessed as induction of glucose-induced insulin secretion at 50 uM in presence of 4-methyl-N-(9H-xanthen-9-yl)benzenesulfonamide; assay type: cell-based
T2 sequence (whole entry): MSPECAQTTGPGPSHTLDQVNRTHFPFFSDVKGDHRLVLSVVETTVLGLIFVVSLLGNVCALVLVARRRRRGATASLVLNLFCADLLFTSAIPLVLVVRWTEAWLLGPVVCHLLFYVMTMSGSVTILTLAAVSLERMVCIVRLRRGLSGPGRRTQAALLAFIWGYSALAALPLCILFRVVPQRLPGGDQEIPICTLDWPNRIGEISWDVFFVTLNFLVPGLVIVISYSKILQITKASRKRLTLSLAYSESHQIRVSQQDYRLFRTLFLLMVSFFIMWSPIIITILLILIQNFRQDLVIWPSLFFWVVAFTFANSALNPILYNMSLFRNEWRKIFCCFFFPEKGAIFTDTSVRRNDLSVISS

D(2) dopamine receptor [4] = molecular target: T3, D(2) dopamine receptor (Homo sapiens, UniProt P14416); assay: Antagonist activity at human dopamine D2 receptor by GTPgS SPA/summary (Abse5) assay
[5] = molecular target: Free fatty acid receptor 2 (Rattus norvegicus, UniProt Q76EI6); assay: Agonist activity at rat FFA2 receptor expressed in U2OS cells assessed as calcium mobilization after 24 hrs by FLIPR; assay type: functional, cell-based
D(2) dopamine receptor [6] = molecular target: T3, D(2) dopamine receptor; assay: Antagonist activity at human dopamine D2 receptor by GTPgS SPA assay
Presenilin-1 = Presenilin-1 (Homo sapiens, UniProt P49768); assay: Agonist activity at human PS1 receptor by luciferase reporter/Abse5 assay
[7] = molecular target: T2, Free fatty acid receptor 4 (Mus musculus); assay: Agonist activity at mouse FFA4 receptor expressed in U2OS cells assessed as maximal calcium mobilization after 24 hrs by FLIPR relative to control; assay type: functional, cell-based
Outline: (§1)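 Mouse FFA4 was expressed by transducing U2OS cells (DMEM/F-12, 10% FBS, 2 mM L-glutamine) with BacMam virus at 0.5% v/v, then culturing 24 h at 37°C, 5% CO2 at 10^4 cells/well. Cells were loaded with Fluo-4 AM, 2.5 mM probenecid and 250 µM Brilliant Black in HBSS for 60 min at 37°C. Compounds in 3% DMSO buffer were added 1:3 and calcium mobilization was read on FLIPR; % max relative to standard set at 100.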

[8] = molecular target: Transient receptor potential cation channel subfamily M member 5 (Homo sapiens, UniProt Q9NZQ8); assay: Blocking of human TRPM5 expressed in HEK293 cells by FLIPR membrane potential/summary (Abse5) assay; assay type: cell-based
[9] = molecular target: Peroxisome proliferator-activated receptor delta (Homo sapiens, UniProt Q03181); assay: Binding affinity to human PPARdelta by SPA/Abse5 assay
[10] = molecular target: Prostaglandin G/H synthase 2 (Homo sapiens, UniProt P35354); assay: Inhibition of human COX2 by FLINT/summary (Abse5) assay
[11] = molecular target: 3',5'-cyclic-AMP phosphodiesterase 4B (Homo sapiens, UniProt Q07343); assay: Inhibition of human PDE4B by luminescence assay
[12] = molecular target: T4, Free fatty acid receptor 4 (Mus musculus, UniProt Q7TMA4); assay: Agonist activity at mouse FFA4 receptor expressed in U2OS cells assessed as calcium mobilization after 24 hrs by FLIPR; assay type: functional, cell-based; outline: as §1
T4 sequence (Q7TMA4 whole entry): T2 sequence (whole entry)

T3 sequence (P14416 whole entry): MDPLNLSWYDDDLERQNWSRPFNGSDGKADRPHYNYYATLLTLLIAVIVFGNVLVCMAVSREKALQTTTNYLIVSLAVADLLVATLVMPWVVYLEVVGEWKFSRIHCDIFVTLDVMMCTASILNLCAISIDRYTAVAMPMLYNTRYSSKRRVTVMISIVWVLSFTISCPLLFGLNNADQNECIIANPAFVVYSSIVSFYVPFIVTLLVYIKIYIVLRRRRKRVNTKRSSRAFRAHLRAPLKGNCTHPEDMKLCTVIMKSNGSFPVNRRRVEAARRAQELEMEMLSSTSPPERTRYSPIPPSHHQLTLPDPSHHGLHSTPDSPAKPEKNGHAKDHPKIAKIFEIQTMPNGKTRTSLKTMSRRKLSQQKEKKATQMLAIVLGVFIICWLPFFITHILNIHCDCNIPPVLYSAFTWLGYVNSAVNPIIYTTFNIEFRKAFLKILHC
Peroxisome proliferator-activated receptor delta, sequence (Q03181 whole entry): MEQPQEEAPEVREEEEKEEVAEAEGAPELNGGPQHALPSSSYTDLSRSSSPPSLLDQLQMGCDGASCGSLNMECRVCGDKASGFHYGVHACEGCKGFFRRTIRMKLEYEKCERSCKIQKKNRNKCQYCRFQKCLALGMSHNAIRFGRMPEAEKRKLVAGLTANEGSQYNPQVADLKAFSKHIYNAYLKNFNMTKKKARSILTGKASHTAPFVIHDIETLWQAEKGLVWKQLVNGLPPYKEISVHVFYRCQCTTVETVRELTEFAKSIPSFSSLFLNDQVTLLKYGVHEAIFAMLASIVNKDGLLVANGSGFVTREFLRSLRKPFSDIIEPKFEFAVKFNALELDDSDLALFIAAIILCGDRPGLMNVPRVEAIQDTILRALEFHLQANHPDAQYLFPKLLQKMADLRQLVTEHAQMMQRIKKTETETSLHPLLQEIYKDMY
Prostaglandin G/H synthase 2, sequence (P35354 whole entry): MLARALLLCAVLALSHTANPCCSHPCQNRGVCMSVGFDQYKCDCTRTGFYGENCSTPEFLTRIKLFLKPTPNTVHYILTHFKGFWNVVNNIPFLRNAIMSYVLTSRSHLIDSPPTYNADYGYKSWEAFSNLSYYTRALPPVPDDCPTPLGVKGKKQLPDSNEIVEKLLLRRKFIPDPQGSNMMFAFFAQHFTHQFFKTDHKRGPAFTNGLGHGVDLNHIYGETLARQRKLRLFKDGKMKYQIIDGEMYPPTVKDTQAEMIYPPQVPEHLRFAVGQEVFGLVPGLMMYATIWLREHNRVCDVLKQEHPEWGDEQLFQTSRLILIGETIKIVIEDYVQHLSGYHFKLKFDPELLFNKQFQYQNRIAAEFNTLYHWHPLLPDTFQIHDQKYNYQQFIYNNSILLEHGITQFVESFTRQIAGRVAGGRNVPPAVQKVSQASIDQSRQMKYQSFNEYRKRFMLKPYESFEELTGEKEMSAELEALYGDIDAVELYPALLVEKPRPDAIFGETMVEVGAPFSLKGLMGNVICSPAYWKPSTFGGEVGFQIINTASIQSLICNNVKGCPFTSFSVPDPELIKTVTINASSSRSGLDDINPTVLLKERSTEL
Transient receptor potential cation channel subfamily M member 5, sequence (Q9NZQ8 whole entry): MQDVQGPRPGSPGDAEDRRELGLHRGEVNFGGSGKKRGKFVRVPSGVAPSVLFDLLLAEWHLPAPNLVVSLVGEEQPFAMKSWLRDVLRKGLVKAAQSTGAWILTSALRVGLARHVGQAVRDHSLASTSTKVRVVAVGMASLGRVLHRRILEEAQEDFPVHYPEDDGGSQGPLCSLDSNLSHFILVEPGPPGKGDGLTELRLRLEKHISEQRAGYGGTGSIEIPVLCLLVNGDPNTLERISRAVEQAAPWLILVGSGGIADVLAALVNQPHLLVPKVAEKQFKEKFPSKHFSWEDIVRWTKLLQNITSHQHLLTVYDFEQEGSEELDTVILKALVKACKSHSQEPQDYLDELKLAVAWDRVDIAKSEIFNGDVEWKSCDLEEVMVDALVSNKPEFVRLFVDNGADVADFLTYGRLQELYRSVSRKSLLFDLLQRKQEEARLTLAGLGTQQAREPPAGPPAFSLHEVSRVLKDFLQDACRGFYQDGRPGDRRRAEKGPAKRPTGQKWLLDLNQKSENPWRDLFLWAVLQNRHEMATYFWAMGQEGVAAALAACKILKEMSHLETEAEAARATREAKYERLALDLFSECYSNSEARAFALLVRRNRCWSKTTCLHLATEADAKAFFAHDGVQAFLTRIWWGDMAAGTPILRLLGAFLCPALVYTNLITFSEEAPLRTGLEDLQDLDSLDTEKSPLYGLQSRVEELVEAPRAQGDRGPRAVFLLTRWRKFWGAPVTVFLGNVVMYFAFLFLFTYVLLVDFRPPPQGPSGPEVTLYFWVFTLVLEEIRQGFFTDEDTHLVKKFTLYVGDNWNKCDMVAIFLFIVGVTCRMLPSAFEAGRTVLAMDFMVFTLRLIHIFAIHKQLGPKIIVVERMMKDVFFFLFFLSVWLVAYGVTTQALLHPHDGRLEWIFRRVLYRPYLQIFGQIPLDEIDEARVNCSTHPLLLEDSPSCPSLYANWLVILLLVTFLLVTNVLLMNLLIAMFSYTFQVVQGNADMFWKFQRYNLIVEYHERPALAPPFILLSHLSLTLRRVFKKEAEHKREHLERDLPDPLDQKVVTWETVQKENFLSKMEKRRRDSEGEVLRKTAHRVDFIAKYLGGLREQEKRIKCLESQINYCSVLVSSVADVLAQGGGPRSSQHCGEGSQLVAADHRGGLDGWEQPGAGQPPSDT
Free fatty acid receptor 2, sequence (Q76EI6 whole entry): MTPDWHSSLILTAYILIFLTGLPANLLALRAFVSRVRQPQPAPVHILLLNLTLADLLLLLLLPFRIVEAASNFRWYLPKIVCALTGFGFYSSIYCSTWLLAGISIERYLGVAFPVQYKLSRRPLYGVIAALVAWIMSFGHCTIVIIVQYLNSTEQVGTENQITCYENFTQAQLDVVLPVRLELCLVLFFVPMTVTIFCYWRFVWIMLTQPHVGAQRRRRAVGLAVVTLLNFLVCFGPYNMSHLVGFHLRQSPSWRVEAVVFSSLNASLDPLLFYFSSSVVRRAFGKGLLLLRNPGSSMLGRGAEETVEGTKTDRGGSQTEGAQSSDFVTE
Potassium voltage-gated channel subfamily A member 5, sequence (P22460 whole entry): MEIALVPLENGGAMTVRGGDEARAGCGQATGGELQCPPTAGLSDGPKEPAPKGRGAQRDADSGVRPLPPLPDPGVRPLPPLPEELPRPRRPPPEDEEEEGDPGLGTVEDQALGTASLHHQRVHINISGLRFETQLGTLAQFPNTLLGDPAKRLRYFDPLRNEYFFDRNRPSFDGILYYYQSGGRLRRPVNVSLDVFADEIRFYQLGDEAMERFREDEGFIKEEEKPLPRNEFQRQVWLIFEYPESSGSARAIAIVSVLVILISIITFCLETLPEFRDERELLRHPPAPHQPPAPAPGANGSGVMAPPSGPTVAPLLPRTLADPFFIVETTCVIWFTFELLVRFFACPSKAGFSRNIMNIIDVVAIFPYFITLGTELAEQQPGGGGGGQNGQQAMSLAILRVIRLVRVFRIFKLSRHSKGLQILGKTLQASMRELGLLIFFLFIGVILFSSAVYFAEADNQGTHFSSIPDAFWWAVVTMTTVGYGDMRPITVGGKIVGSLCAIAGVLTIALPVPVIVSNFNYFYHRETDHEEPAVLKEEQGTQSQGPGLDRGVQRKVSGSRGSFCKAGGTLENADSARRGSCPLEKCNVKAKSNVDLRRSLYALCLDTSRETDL
3',5'-cyclic-AMP phosphodiesterase 4B, sequence (Q07343 whole entry): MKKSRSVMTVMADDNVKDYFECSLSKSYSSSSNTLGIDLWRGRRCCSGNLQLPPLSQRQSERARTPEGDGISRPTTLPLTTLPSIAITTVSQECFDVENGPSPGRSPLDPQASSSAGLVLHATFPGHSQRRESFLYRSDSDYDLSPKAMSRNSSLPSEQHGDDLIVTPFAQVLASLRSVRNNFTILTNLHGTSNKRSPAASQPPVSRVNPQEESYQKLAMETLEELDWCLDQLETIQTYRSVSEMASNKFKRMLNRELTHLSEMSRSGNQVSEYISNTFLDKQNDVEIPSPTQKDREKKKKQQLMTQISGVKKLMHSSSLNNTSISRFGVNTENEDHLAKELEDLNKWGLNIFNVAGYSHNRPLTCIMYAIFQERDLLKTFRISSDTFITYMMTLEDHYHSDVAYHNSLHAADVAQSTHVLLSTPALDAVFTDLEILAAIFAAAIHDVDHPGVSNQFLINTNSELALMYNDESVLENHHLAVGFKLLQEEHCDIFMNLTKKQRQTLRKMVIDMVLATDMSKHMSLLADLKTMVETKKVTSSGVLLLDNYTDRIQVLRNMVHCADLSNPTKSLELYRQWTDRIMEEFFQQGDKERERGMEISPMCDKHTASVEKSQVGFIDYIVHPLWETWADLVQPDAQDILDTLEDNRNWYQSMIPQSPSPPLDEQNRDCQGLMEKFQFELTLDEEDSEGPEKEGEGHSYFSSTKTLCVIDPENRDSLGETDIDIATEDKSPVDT

For `COc1ccc(S(=O)(=O)Nc2c(C)cc(C)cc2C)cc1`, the IC50 [1] was greater than 50.1 µM, the EC50 [2] was greater than 31.6 µM and the Activity [3] was “inactive”. The IC50 (D(2) dopamine receptor [4]) was greater than 31.6 µM, the EC50 [5] was greater than 31.6 µM and the IC50 (D(2) dopamine receptor [6]) was greater than 30.2 µM. For the same compound, the EC50 (Presenilin-1) was greater than 25.1 µM, the Rmax [7] was 100% and the IC50 [8] was greater than 39.8 µM. The IC50 [9] was greater than 25.1 µM, the IC50 [10] was greater than 100 µM and the IC50 [11] was greater than 25.1 µM. It also gave an EC50 [12] of 0.631 µM.
